# Source: the EternaBench riboswitch data
# Tested on: MS2 coat protein
# Assay: apparent Kd, MS2 coat protein; higher = weaker binding; RNA-MaP array
# Outline: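 Binding of fluorescently labeled MS2 coat protein, at 1.5 nM to 3 μM and room temperature, was measured with or without input ligand on designed RNAs transcribed on an Illumina sequencing chip from sequenced DNA templates. Apparent Kd was defined as the median of per-cluster binding-curve fits. No design measured on fewer than 10 clusters was kept.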
# [1] = designed as: OFF switch for flavin mononucleotide, no ligand
# [2] = ligand present: flavin mononucleotide, designed as: OFF switch for flavin mononucleotide
# [3] = designed as: ON switch for flavin mononucleotide, no ligand
# [4] = ligand present: flavin mononucleotide, designed as: ON switch for flavin mononucleotide
# [5] = designed as: OFF switch for tryptophan, no ligand
# [6] = ligand present: tryptophan, designed as: OFF switch for tryptophan
# [7] = designed as: OFF switch for theophylline, no ligand
# [8] = ligand present: theophylline, designed as: OFF switch for theophylline
# [9] = designed as: ON switch for tryptophan, no ligand
# [10] = ligand present: tryptophan, designed as: ON switch for tryptophan
# [11] = designed as: ON switch for theophylline, no ligand
# [12] = ligand present: theophylline, designed as: ON switch for theophylline
Sequence,apparent Kd [1] [nM],apparent Kd [2] [nM],apparent Kd [3] [nM],apparent Kd [4] [nM],further results
UCUCGGUAAGGAUAUAAAGCGACUCACAUGAGGAUCACCCAUGUUGUCGUCGUGGGCACAUUAGAAGGUACCAUUC,7.06,6.3,–,–,–
GAGACAGGGCAGAAGGUUCUAAACGGCUAAAUGAAAGGAUAUGCAAACAUUGACAUGAGGAUCACCCAUGUGUUAAAAGCUACG,12.1,9.88,–,–,–
GCUAGUAGAGAGAAGGAGCUUGAAUAUUUAGCGCUAGGAUAUCUUCGGUAGCCGUAGAGCAUACAUGAGGAUCACCCAUGUCCG,–,–,52.7,27.8,–
ACAUGAGGAUCACCCAUGUUGUCAUAGCAACUUUACAGGAGGAGAAGGCGAGGUUGGGCUGCCCUCGAGGAUAUCCGUAGAAAA,–,–,10.4,6.45,–
UUCACGGGCACGGCCGCCACUAACCAACAUGAGGAUCACCCAUGUGUAUUGGACGACCUCUUUGCUAGGACCGGGUGUAUGGUUC,–,–,–,–,apparent Kd [5]: 24.8 nM; apparent Kd [6]: 30.5 nM
ACUAAACCACAGAAGGAACUGAGUGCGCAAAAGUAAGGAUAUGUAAACAAUAACAUGAGGAUCACCCAUGUGACAGUAAGUUUA,–,–,8.31,7.2,–
CCGCACAUGAGGAUCACCCAUGUUCCCAGUCAACUAGGAGCCAAGGAUAUCGUUCGCGAGUGCACCGAGAAGGUGGCCCAUGAA,–,–,193,72.6,–
GGUUAACAUGAGGAUCACCCAUGUUAGGAUAUGCUACAGAGUCUGGUCCCUGGAAAUGGCAGAAGGAACGUGUU,17.2,16.2,–,–,–
CUGUAGACAGGAUAUGUUGUGCCGUACAUGAGGAUCACCCAUGUGAGAUCUCGCUACCAUACAGAAGGGUCUAAAC,43.2,57.4,–,–,–
CAACACGGAGAGAAGGAAGCUGAAACGGUGCACUUAGGAUAUCUUCCGCCAGAAAACAUGAGGAUCACCCAUGUUCAGUUAACG,–,–,7.82,7.54,–
AAAGGUCAGGAGAAGGUGCCUCUAUUACGUCGGCAAGGAUAUCCACAGCGGGCGAUUAUGCGUACAUGAGGAUCACCCAUGUUA,92.3,43.5,–,–,–
GUUGGAUUUGUGAGGAUAUGGCCGUGACAUUUGGACCAGAAGGCACAUGAGGAUCACCCAUGUAUUGAAGAACG,23.3,53.4,–,–,–
AACUUUCCCUAGAAGGUCGUGUUACAACAUGAGGAUCACCCAUGUCGCCCUAGGGCUGCUGCCGCGAAGGAUAUAGGUCCGGAG,–,–,5.77,5.32,–
ACUAGGGACCUGACAUGAGGAUCACCCAUGUUCUCGGAUCACAAGGAUAUCCGCACGUACCUGUGGGAGAAGGUGUCGUCCCAC,–,–,26,21.8,–
CACACCGAAGGAUAUACUACUGCUAUUUAGAGUGAGGGCGAACAUGAGGAUCACCCAUGUAGAAGGUCGAGAAA,17.5,20.6,–,–,–
AUGCACAUCUAGGAUACCAGCACCCUUAUGUCACUAGUUAACAUGAGGAUCACCCAUGUUUGCCCUUGGCAGCCUCAUUGACCAU,–,–,–,–,apparent Kd [7]: 68.5 nM; apparent Kd [8]: 172 nM
UCUCACAUGAGGAUCACCCAUGUUAAGGCCCGAGGACCGGUACGGCCGCCACUCGUUGGAAGCCGGUAACGUACGAAUCUUCCGU,–,–,–,–,apparent Kd [9]: 17.9 nM; apparent Kd [10]: 24 nM
GUUGUCAUCCAAGGAUAUUGUAAAAGGAGUGGGCAAGAAGGUGGAGAGCAUUGAUGAAGGUACACAUGAGGAUCACCCAUGUUC,–,–,33.6,14.8,–
ACACGUGACAAGGAUACCAGCCUGGCUAGUUCAAACCCUCACAUGAGGAUCACCCAUGUAGGCCCUUGGCAGCCUAUAGUCUAAG,–,–,–,–,apparent Kd [7]: 31.9 nM; apparent Kd [8]: 83.9 nM
AUACAAGCAAUGGAGGAUAUCGCAGAAAUCACAUGAGGAUCACCCAUGUCUUACCGUAUGUCGAGCGAGAAGGCCACGGUGCGAGU,–,–,35.5,17.3,–
GCGGGAGAUCAGAAGGCUAUAACGUUUCACAUGAGGAUCACCCAUGUGGGCUCCUAGGGAUGGAUAGAGGAUAUGACCGAAUAU,12.9,13.3,–,–,–
AAUAAACAGUAGAAGGCUGAUACCUACAAAAGUCGAAGACAUGAGGAUCACCCAUGUCAGUCAUCAGAGGAUAUACGUGAAUCG,–,–,12.3,7.49,–
CCCACAAGCACGGCCGCCACUAUAUUAAUUACUGUCCUAGAACAUGAGGAUCACCCAUGUUAAUGUAGGACCGGGUGCGGGCCCG,–,–,–,–,apparent Kd [5]: 9.57 nM; apparent Kd [6]: 12.8 nM
CCUUUUAUUAAUGAUACCAGCGUAUUAAGCAUCACCUUGGACAUGAGGAUCACCCAUGUACGCCCUUGGCAGCAUACCACUGGGU,–,–,–,–,apparent Kd [7]: 42.5 nM; apparent Kd [8]: 53.4 nM
AUCUUAGGUGAGAAGGUGGACACAUGAGGAUCACCCAUGUUGAUGGUCUUGUAGCGUUUGCAAGCCAAGGAUAUCAUCUACGGC,–,–,27.4,19.8,–
AGAUCUAACGCAGGAUAUAGUGCGGGAAAACCUAAACAUGAGGAUCACCCAUGUCUGCUACAAAGCUAGAAGGGCGUUCGGGAA,–,–,46.4,23.8,–
GAAUGGAAACUAGGAUAUCGGCAGGAGCGGGAGCGAGAAGGAGUUUACUCGGUAUACAUGAGGAUCACCCAUGUGGGUGUGCUG,294,252,–,–,–

Sequence,apparent Kd [1] [nM],apparent Kd [2] [nM],apparent Kd [3] [nM],apparent Kd [4] [nM],further results
AUGUGCAAUACGGAUACCAGCCCGUGUAGAUACAUGAGGAUCACCCAUGUCAAUGUAAAUGGCCCUUGGCAGCCGUUUGGGAGGC,–,–,–,–,apparent Kd [11]: 15.7 nM; apparent Kd [12]: 11.8 nM
UGCUAAAGUGAGAAGGGUGGACCACUCAUCGAGUAUGACACAUGAGGAUCACCCAUGUACGCUCCACAGGAUAUCAAAUUGAGG,–,–,156,28.8,–
UACGGUCAUAGAGGAUAUAGAUCGCGCAACGGUUUCGUGGCCCACAUGAGGAUCACCCAUGUUAUCUAGAAGGCUAUGAGUCGC,6.82,6.8,–,–,–
GAAGAGAGGAUACCGUUUGUAUACAACGAUACCAGUGGUAUGUAUCACCCUUGGCAGCGUGAGACAUGAGGAUCACCCAUGUGGC,–,–,–,–,apparent Kd [7]: 21.2 nM; apparent Kd [8]: 21.6 nM
GCCAUGUAAGGAUAUCUUAACUUGCAUCACGCGCGGAAUGGAGAGAAGGUACAUGAGGAUCACCCAUGUGAAAA,19.8,28,–,–,–
AACAAAAGGAAGAAGGCAGUUAAACAUGAGGAUCACCCAUGUGGGACGCGGGAAAUCAACGAGACUGAGGAUAUUCAUUAAGAA,9.84,20.9,–,–,–
AGCGUGUAAGGAUAUCCAAUUGAUGGGAGCGGAUCUUCCCAGGAGAAGGUACAUGAGGAUCACCCAUGUGGCGC,37.2,35,–,–,–
CUGUUUGGAGAGGAUAUGUCGGGAAGCUAAUCAACAGAAGGCUCAACAUGAGGAUCACCCAUGUCGGGUGCGUA,16.8,49.1,–,–,–
AUACCUAGUGAAGGAUAUCCAAAUAACUAUAGAGGAGAAGGACACAUUCUAACAUGAGGAUCACCCAUGUCCCGCCGUCUUACC,–,–,14.4,11.9,–
UACCGGUGACUCGAUACCAGUCCUCUAAAAUACAUGAGGAUCACCCAUGUAACCUUCCCAGACCCUUGGCAGCGACACAUGGAUA,–,–,–,–,apparent Kd [11]: 145 nM; apparent Kd [12]: 38.2 nM
GUCAUUCUCAACAUGAGGAUCACCCAUGUCGGUUAUCUGGGCUAGGAUAUCACGAUGCCACUGCGUGAGAAGGAGCGUUCGAUA,67.3,27.5,–,–,–
UACCUUAACACGGCCGCCACUCUCUAAUAGGAUCAUGGUACCGCACAUGAGGAUCACCCAUGUUUGAGGACCGGGUGUUAUGAAG,–,–,–,–,apparent Kd [9]: 15.1 nM; apparent Kd [10]: 28.7 nM
CCACAGACAUGAGGAUCACCCAUGUAGUUGGGCGUGUCAUCUCAGGAUAUGGCAACGCUUAUGAGCCAGAAGGGAGAAGGUUAU,13.4,12.8,–,–,–
GAGUACAGGGAGAAGGUGUAUUAAUACGCACGGCUGGUCACAUGAGGAUCACCCAUGUCGCAUAACAAGGAUAUCCGACUAAUC,139,213,–,–,–
UUAUGUGACGAGGAUAUGAAAAGGAGUGGUGAAUCAGAAGGCGUAACAUGAGGAUCACCCAUGUCAGUGGGCCU,49.6,71.3,–,–,–
CCGGGCGCUUAACAGGAUAUAGCAGUACAUACAUGAGGAUCACCCAUGUCUAUCUUGUAAUAAAGCUAGAAGGGUUCAUCCGAGGU,–,–,14,9.84,–
UAAGACGCAGGAUAUACAUGAGGAUCACCCAUGUGCAUACAAGUCAAGAGGUACAUAAGUAGAAGGGCGUGGAU,9.42,14.7,–,–,–
GCGCCAAGUAAGAAGGGCUCAAAGGAAAACCUAGACUUCACUACAUGAGGAUCACCCAUGUCUCAGCAGGAUAUUAUCGGUCAA,–,–,22.2,17.9,–
ACCCACAGAGGAUAUACAGCGAAACCUCAUAUUAAAUAUUCACAUGAGGAUCACCCAUGUAGAAGGCUGGAGAA,10.9,38.8,–,–,–
CGCUACAUAGCGGCCGCCACUGUCAUGGCUACGAUAGGUCACUCGUACAUGAGGAUCACCCAUGUCAGGACCGGGCUAUCCUCGC,–,–,–,–,apparent Kd [5]: 92.9 nM; apparent Kd [6]: 203 nM
CCGGGCAGUUUAGGAUAUACACGUGAUUCAUGCGUAGAAGGAAAUCACAGAAUAGUUUCCUGGACAUGAGGAUCACCCAUGUAG,–,–,252,147,–
AUGUAACAUGAGGAUCACCCAUGUAAGGAUAUGCAACAAAACUCUGAAUCGUAAGUUCGCAGAAGGUACAUUAG,28.4,27.3,–,–,–
AAAUGGAUCGAAGGAUAUCCCCAGACAUGAGGAUCACCCAUGUGAGGGUACAGUUAUUGUUAUCAGGAGAAGGUCGCAUUCAAA,10.3,9.5,–,–,–
UCAAGCAUGGAGAAGGCCCGGGUUGACACGUCGGGAGGAUAUCCAGACUCACAUGAGGAUCACCCAUGUUAUUGCGGCGACUCC,40.3,57,–,–,–
AUGUUAAGACAGGAUAUCCAAGCUCUAGCGUCAGGAGAAGGGUCAACAUGAGGAUCACCCAUGUGUAGUCUUCG,7.48,15.2,–,–,–
CGUAUGGGUGUCAGGAUAUGCGGGACGCUGUUACUGCAGAAGGGACAUGAGGAUCACCCAUGUAGUUCCAGACC,18.4,33.3,–,–,–
AGAACCAUAGUAGGAUAUGAGACGUUAUUGGUAACAGAAGGACUAGCUGUAACAUGAGGAUCACCCAUGUGGGCCGGACAGAGG,–,–,14.1,11.5,–
